The values below come from ChEMBL document CHEMBL3992561, “Synthesis of 1,3,5-trisubstituted pyrazolines as potential antimalarial and antimicrobial agents” (Bioorg Med Chem, 2017).

pIC50: −log10 of the molar value. ≈ marks a conversion by molar mass, not a printed value.

The subject of the first data set is Aspergillus niger. Put plainly: Antifungal activity against Aspergillus niger MTCC 8189 after 48 hrs by broth microdilution method. It is filed as functional. The note with it: MTCC 8189, 48 h. The essentials: (§1)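 Fungi grown in Sabouraud liquid medium, inoculum 0.5–2.5 x 10^3 CFU/ml. Broth microdilution per NCCLS using twofold serial dilutions in sterile water from DMSO solutions. Incubated at 35°C for 48 h. MIC (µg/ml) was the lowest concentration with no visible growth by eye. Fluconazole as positive control. Mean ± SD of three replicates.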
For orientation: Broth dilution looks for growth in wells or tubes with falling amounts of substance.
Broadly, the MIC is the lowest concentration found to suppress growth. Compound `CC(C)c1ccc(C2CC(c3ccc(O)cc3)=NN2C(=O)c2cccnc2)cc1` (centres undefined) came in with an MIC of 25 µg/mL (≈ 64.9 µM).
Still for that read-out and setting: the value for `COc1ccc(C2CC(c3ccc(O)cc3)=NN2C(=O)c2cccnc2)cc1` (centres undefined) was 12.5 µg/mL (≈ 33.5 µM).
Same read-out and setting: with `CCCc1ccc(C2CC(c3ccc(O)cc3)=NN2C(=O)c2cccnc2)cc1` (centres undefined) the figure was 25 µg/mL (≈ 64.9 µM); with `O=C(c1cccnc1)N1N=C(c2ccc(O)cc2)CC1c1ccc([N+](=O)[O-])cc1` (centres undefined), 25 µg/mL (≈ 64.4 µM).

In another data set the test system is Staphylococcus aureus. Put plainly: Antibacterial activity against Staphylococcus aureus MTCC 3160 after 24 hrs by broth microdilution method. It is filed as functional. The conditions noted are these: MTCC 3160, 24 h. The essentials:
(§2)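 Broth microdilution per NCCLS in Mueller-Hinton broth, inoculum 5 x 10^5 CFU/ml. Compounds dissolved in DMSO, twofold serial dilutions made in sterile distilled water. Incubated at 35°C for 24 h. MIC (µg/ml) taken as the lowest concentration with no visible turbidity by unaided eye. Ciprofloxacin as positive control. Three replicates, mean ± SD.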
Regarding `CC(C)c1ccc(C2CC(c3ccc(O)cc3)=NN2C(=O)c2cccnc2)cc1` (centres undefined), the MIC came out at 12.5 µg/mL (≈ 32.4 µM).
As to `COc1ccc(C2CC(c3ccc(O)cc3)=NN2C(=O)c2cccnc2)cc1` (centres undefined), it took 50 µg/mL (≈ 134 µM) to inhibit growth (MIC).
`CCCc1ccc(C2CC(c3ccc(O)cc3)=NN2C(=O)c2cccnc2)cc1` (centres undefined) yielded an MIC of 12.5 µg/mL (≈ 32.4 µM).
Same read-out and setting: with `O=C(c1cccnc1)N1N=C(c2ccc(O)cc2)CC1c1ccc([N+](=O)[O-])cc1` (centres undefined) the figure was 6.5 µg/mL (≈ 16.7 µM).

The test system of another data set is Plasmodium falciparum. Put plainly: Antimalarial activity against chloroquine-resistant Plasmodium falciparum RKL-9 schizont infected in RBC measured after 24 to 30 hrs hrs by giemsa staining based light microscopic method. It is filed as functional.
Settings: not given
Summed up:
(§3)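 Asynchronous cultures synchronised to rings with 5% aqueous sorbitol, other stages removed by centrifugation; parasitemia about 1% in fresh washed RBCs. Compounds dissolved in DMSO, diluted in RPMI-1640, tested at several concentrations in triplicate; drug-free wells as control. Incubation 37°C in CO2 for 24-30 h until schizont maturation; methanol-fixed Giemsa smears counted under oil immersion; % inhibition, IC50 by probit; n=2.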
A word on the pIC50: it is the IC50 on a negative log10 scale, so that one unit is a factor of ten. In turn, `CC(C)c1ccc(C2CC(c3ccc(O)cc3)=NN2C(=O)c2cccnc2)cc1` (centres undefined) showed a negative-log IC50 (pIC50) of 6.33.
`COc1ccc(C2CC(c3ccc(O)cc3)=NN2C(=O)c2cccnc2)cc1` (centres undefined) had a pIC50 of 6.25.
Take `CCCc1ccc(C2CC(c3ccc(O)cc3)=NN2C(=O)c2cccnc2)cc1` (centres undefined): the pIC50 is 6.72.
On the same count and under the same terms, with `O=C(c1cccnc1)N1N=C(c2ccc(O)cc2)CC1c1ccc([N+](=O)[O-])cc1` (centres undefined) the figure was 5.61.

Tested on in the next data set: not listed separately
The data set is described as follows: Inhibition of beta-hematin formation assessed as reduction in acetate buffer-initiated hemozoin formation after 18 hrs by spectrophotometric method relative to control. Also noted: concentration or dose not given beside the values. The conditions noted are these: concentration not given here. The essentials:
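Colorimetric β-hematin assay after Ncokazi and Egan. Haemin chloride in DMSO, with compounds at 0.12–5 molar equivalents to haemin and DMSO as control. Reaction started with acetate buffer pH 5.0 and run 18 h at 37°C. Pellet then washed with DMSO to remove unreacted haematin. % inhibition computed from test versus control absorbance. Duplicate determinations.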
Usually inhibition stands for the share of the control response that was lost under treatment. With `CC(C)c1ccc(C2CC(c3ccc(O)cc3)=NN2C(=O)c2cccnc2)cc1` (centres undefined), the inhibition came out at 48%.
Still for that read-out and setting: the value for `COc1ccc(C2CC(c3ccc(O)cc3)=NN2C(=O)c2cccnc2)cc1` (centres undefined) was 54%; that for `CCCc1ccc(C2CC(c3ccc(O)cc3)=NN2C(=O)c2cccnc2)cc1` (centres undefined) was 81%.
Still for that read-out and setting: the value for `O=C(c1cccnc1)N1N=C(c2ccc(O)cc2)CC1c1ccc([N+](=O)[O-])cc1` (centres undefined) was below 5%.

Tested on in the next data set: not listed separately
Put plainly: Selectivity index, ratio of IC50 for human HepG2 cells to IC50 for chloroquine-resistant Plasmodium falciparum RKL-9 schizont infected in RBC. The note with it: read-out: Ratio IC50. It is filed as toxicity. The essentials:
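HepG2 in RPMI 1640 with 10% FCS, 5 x 10^2 cells/well, serial dilutions (DMSO stocks) added after 1 h; 7 days at 37°C, 5% CO2; MTT 4 h, formazan in ethanol, absorbance 570 nm; IC50 by non-linear regression, one experiment in duplicate. Index = HepG2 IC50 / RKL-9 antiplasmodial IC50.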
As to `CC(C)c1ccc(C2CC(c3ccc(O)cc3)=NN2C(=O)c2cccnc2)cc1` (centres undefined), the selectivity ratio was 83.3.
Turning to `COc1ccc(C2CC(c3ccc(O)cc3)=NN2C(=O)c2cccnc2)cc1` (centres undefined), the selectivity ratio was 76.3.
Consider `CCCc1ccc(C2CC(c3ccc(O)cc3)=NN2C(=O)c2cccnc2)cc1` (centres undefined), for which the selectivity ratio is 216.
The same measure, in the same setting: the value for `O=C(c1cccnc1)N1N=C(c2ccc(O)cc2)CC1c1ccc([N+](=O)[O-])cc1` (centres undefined) was 7.63.

For a further data set, the system named is Pseudomonas aeruginosa. The data set is described as follows: Antibacterial activity against Pseudomonas aeruginosa MTCC 741 after 24 hrs by broth microdilution method. The note with it: MTCC 741, 24 h. The data set is classed as functional. The essentials: as §2
On to `CC(C)c1ccc(C2CC(c3ccc(O)cc3)=NN2C(=O)c2cccnc2)cc1` (centres undefined), for which the MIC came out at 12.5 µg/mL (≈ 32.4 µM).
Same read-out and setting: with `COc1ccc(C2CC(c3ccc(O)cc3)=NN2C(=O)c2cccnc2)cc1` (centres undefined) the figure was 25 µg/mL (≈ 67 µM); with `CCCc1ccc(C2CC(c3ccc(O)cc3)=NN2C(=O)c2cccnc2)cc1` (centres undefined), 12.5 µg/mL (≈ 32.4 µM); with `O=C(c1cccnc1)N1N=C(c2ccc(O)cc2)CC1c1ccc([N+](=O)[O-])cc1` (centres undefined), 25 µg/mL (≈ 64.4 µM).

In a further data set the test system is Bacillus subtilis. The data set is described as follows: Antibacterial activity against Bacillus subtilis MTCC 121 after 24 hrs by broth microdilution method. It is filed as functional. The note with it: MTCC 121, 24 h. The essentials: as §2
`CC(C)c1ccc(C2CC(c3ccc(O)cc3)=NN2C(=O)c2cccnc2)cc1` (centres undefined) showed an MIC of 50 µg/mL (≈ 130 µM).
On the same count and under the same terms, the value for `COc1ccc(C2CC(c3ccc(O)cc3)=NN2C(=O)c2cccnc2)cc1` (centres undefined) was 75 µg/mL (≈ 201 µM).
Same read-out and setting: the value for `CCCc1ccc(C2CC(c3ccc(O)cc3)=NN2C(=O)c2cccnc2)cc1` (centres undefined) was 50 µg/mL (≈ 130 µM); that for `O=C(c1cccnc1)N1N=C(c2ccc(O)cc2)CC1c1ccc([N+](=O)[O-])cc1` (centres undefined) was 12.5 µg/mL (≈ 32.2 µM).

For another data set, the system named is Escherichia coli. Put plainly: Antibacterial activity against Escherichia coli MTCC 51 after 24 hrs by broth microdilution method. The data set is classed as functional. The conditions noted are these: MTCC 51, 24 h. The essentials: as §2
For the compound `CC(C)c1ccc(C2CC(c3ccc(O)cc3)=NN2C(=O)c2cccnc2)cc1` (centres undefined), it took 3.25 µg/mL (≈ 8.43 µM) to inhibit growth (MIC).
On the same count and under the same terms, with `COc1ccc(C2CC(c3ccc(O)cc3)=NN2C(=O)c2cccnc2)cc1` (centres undefined) the figure was 25 µg/mL (≈ 67 µM).
Same read-out and setting: the value for `CCCc1ccc(C2CC(c3ccc(O)cc3)=NN2C(=O)c2cccnc2)cc1` (centres undefined) was 12.5 µg/mL (≈ 32.4 µM); that for `O=C(c1cccnc1)N1N=C(c2ccc(O)cc2)CC1c1ccc([N+](=O)[O-])cc1` (centres undefined) was 6.5 µg/mL (≈ 16.7 µM).

In the next data set the test system is HepG2. The data set is described as follows: Cytotoxicity against human HepG2 cells assessed as reduction in cell viability after 7 days by MTT assay. The conditions noted are these: HepG2, 168 h. The data set is classed as cell-based. The essentials: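 HepG2 cells maintained in RPMI 1640 with 10% FCS. Seeded at 5 x 10^2 cells per well and pre-incubated 1 h at 37°C, 5% CO2. Serial dilutions from DMSO stocks added, with medium and DMSO solvent controls. Cells incubated seven days, then MTT (5 mg/ml) added for 4 h. Formazan dissolved in ethanol, A570 read. IC50 by non-linear regression of % growth against log concentration.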
As for `CC(C)c1ccc(C2CC(c3ccc(O)cc3)=NN2C(=O)c2cccnc2)cc1` (centres undefined), the pIC50 was 4.41.
On the same count and under the same terms, the value for `COc1ccc(C2CC(c3ccc(O)cc3)=NN2C(=O)c2cccnc2)cc1` (centres undefined) was 4.37.
On the same count and under the same terms, with `CCCc1ccc(C2CC(c3ccc(O)cc3)=NN2C(=O)c2cccnc2)cc1` (centres undefined) the figure was 4.38; with `O=C(c1cccnc1)N1N=C(c2ccc(O)cc2)CC1c1ccc([N+](=O)[O-])cc1` (centres undefined), 4.73.

A further data set deals with Plasmodium falciparum. Put plainly: Antimalarial activity against chloroquine-sensitive Plasmodium falciparum MRC-2 schizont infected in RBC measured after 24 to 30 hrs hrs by giemsa staining based light microscopic method. It is filed as functional.
Settings: not given
Summed up: as §3
Consider `CC(C)c1ccc(C2CC(c3ccc(O)cc3)=NN2C(=O)c2cccnc2)cc1` (centres undefined), for which the pIC50 was 7.47.
The same measure, in the same setting: the value for `COc1ccc(C2CC(c3ccc(O)cc3)=NN2C(=O)c2cccnc2)cc1` (centres undefined) was 7.23; that for `CCCc1ccc(C2CC(c3ccc(O)cc3)=NN2C(=O)c2cccnc2)cc1` (centres undefined) was 7.66.
On to `O=C(c1cccnc1)N1N=C(c2ccc(O)cc2)CC1c1ccc([N+](=O)[O-])cc1` (centres undefined), for which the pIC50 was 5.81.

In the next data set the test system is Candida albicans. Put plainly: Antifungal activity against Candida albicans MTCC 227 after 48 hrs by broth microdilution method. The conditions noted are these: MTCC 227, 48 h. The data set is classed as functional. Summed up: as §1
`CC(C)c1ccc(C2CC(c3ccc(O)cc3)=NN2C(=O)c2cccnc2)cc1` (centres undefined) showed an MIC of 12.5 µg/mL (≈ 32.4 µM).
The compound `COc1ccc(C2CC(c3ccc(O)cc3)=NN2C(=O)c2cccnc2)cc1` (centres undefined) registered a minimal inhibitory concentration (MIC) of 50 µg/mL (≈ 134 µM).
On the same count and under the same terms, the value for `CCCc1ccc(C2CC(c3ccc(O)cc3)=NN2C(=O)c2cccnc2)cc1` (centres undefined) was 25 µg/mL (≈ 64.9 µM); that for `O=C(c1cccnc1)N1N=C(c2ccc(O)cc2)CC1c1ccc([N+](=O)[O-])cc1` (centres undefined) was 12.5 µg/mL (≈ 32.2 µM).
